# Published values pooled from the literature.
# Protocols differ between the studies behind these lines.
# Target: Angiopoietin-1 receptor (TEK, Homo sapiens, UniProt Q02763)
SMILES,observed,technique,concentration,remaining binding
C[C@@H](c1cccc(C#N)c1)n1cc(Cl)cc(C(N)=O)c1=N,cell-free assay,competition with immobilised ligand,1 µM,90%
Cc1cnn2ncc(-c3ccnc(N(C)C)n3)c2c1,binding,,1 µM,100%
N#Cc1ccccc1CSc1nnc2c(n1)[nH]c1ccccc12,binding,competition with immobilised ligand,10 µM,100%
N[C@H]1CCN(c2nccc(-c3cnn4ncccc34)n2)C1,binding,,1 µM,84%
Cc1cnc(Nc2ccc(C(=O)N3CCC(N4CCCC4)CC3)cc2)nc1-c1cc2ccccc2s1,binding,competition with immobilised ligand,1 µM,11%
CC1CCCN1c1nccc(-c2cnn3ncccc23)n1 (stereo not shown),binding,,1 µM,98%
FC(F)(F)Oc1cccc(-c2cnc3ccc(-c4ccncc4)nn23)c1,cell-free assay,competition with immobilised ligand,5 µM,76%
C=CC(=O)N1CCC(C(=O)NCC(=O)N2CCN(c3nc(-c4cnc(N)nc4C(F)F)nc(N4CCOCC4)n3)CC2)CC1,binding,competition with immobilised ligand,1 µM,97%
O=C(NCc1ncc(C(F)(F)F)cc1Cl)c1ccc2c(c1)C1(CCS(=O)(=O)CC1)[C@H](C1CC1)N2S(=O)(=O)c1ccc(F)cc1,cell-free assay,competition with immobilised ligand,1 µM,100%
c1cncc(-c2cccc(Nc3nccc(NC4CCCCC4)n3)c2)c1,binding,competition with immobilised ligand,10 µM,38%
CN(C)c1nccc(-c2cnn3ncccc23)n1,binding,,1 µM,100%
O=C(Nc1c[nH]nc1C(=O)NC1CCNCC1)c1cc(F)cc(F)c1,binding,competition with immobilised ligand,1 µM,94%
C[C@@H](c1ccc(-n2cnc3c(N)ncnc32)cc1)N1CCc2nn(C)c(Cc3ccccc3)c2C1=O,binding,competition with immobilised ligand,0.1 µM,81%
C[C@H](NC(=O)c1cnc2n1[C@](C)(Cc1ccc(C#N)cc1)C(=O)N2c1cc(Cl)c(F)c(Cl)c1)C(=O)NC1(c2ccccn2)CC1,cell-free assay,competition with immobilised ligand,1 µM,91%
O=C(c1ccc(Nc2nccc(-c3cc4ccccc4s3)n2)cc1)N1CCC(N2CCCC2)CC1,binding,competition with immobilised ligand,1 µM,31%
c1cnn2ncc(-c3ccnc(N4CCC45COC5)n3)c2c1,binding,,1 µM,83%
O=C(NCCCN1CCOCC1)c1ccc(Nc2ncc(Cl)c(-c3ccc(Cl)s3)n2)cc1,binding,competition with immobilised ligand,1 µM,47%
CNC(=O)c1ccc(Nc2ncc(C(F)(F)F)c(NCc3nccnc3N(C)S(C)(=O)=O)n2)cc1,cell-free assay,competition with immobilised ligand,0.1 µM,69%
C[C@H]1CCN(c2nccc(-c3cnn4ncccc34)n2)C1,binding,,1 µM,82%
CN(C)C(=O)Cn1cc(-c2nc(C3(c4ccc(-c5cnc(N)nc5)cc4)CC3)no2)cn1,cell-free assay,competition with immobilised ligand,1 µM,88%
CN(C)c1ncc(F)c(-c2cnn3ncccc23)n1,binding,,1 µM,100%
C[C@@H]1CN(c2cc(-c3nn(C)c4ccc(OC5(C)CC5)cc34)ncn2)C[C@H](C)O1,cell-free assay,competition with immobilised ligand,1 µM,94%
COc1cnc(Nc2cccc(S(N)(=O)=O)c2)nc1N1CCN(c2ccccc2)C(=O)C1,binding,competition with immobilised ligand,1 µM,100%
COc1cc(-c2cn(C3CCc4ccccc4N(CC(F)(F)F)C3=O)nn2)ccc1-n1ccc(C)n1 (stereo not shown),cell-free assay,competition with immobilised ligand,1 µM,81%
C[C@@H]1CN(c2ccc3ncc(-c4ccc5[nH]nc(C6CC6)c5c4)n3n2)C[C@H](C)O1,binding,competition with immobilised ligand,50 nM,99%
